The record followed here is ChEMBL document CHEMBL2010649, “Metacridamides A and B, macrocycles from conidia of the entomopathogenic fungus Metarhizium acridum” (J Nat Prod, 2012).

The source made the active and inactive calls. The calls are words filed in the database; no cut-off is given here.

The test system of one assay is Escherichia coli. The assay can be described thus: Antimicrobial activity against Escherichia coli at 100 ug/disk measured every 24 hrs for 4 days by disk diffusion assay. The format is functional, organism-based. The gist of the method:
(§1)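 Bacteria grown on nutrient agar. Plates spread with 0.6 mL of a 24 h nutrient-broth culture and dried 1 h. Sample applied in 10 μL MeOH to 7-mm paper disks, air-dried 1 h, placed on plates. Zones of inhibition read every 24 h for 4 days. Tetracycline 10 μg/disk positive control; MeOH 10 μL/disk negative control.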

A further assay relates to Drosophila melanogaster. The assay can be described thus: Insecticidal activity against Drosophila melanogaster at 100 ug. In kind it is functional, organism-based.
The test system of a further assay is Colletotrichum acutatum. The assay can be described thus: Antimicrobial activity against Colletotrichum acutatum at 100 ug/disk measured every 24 hrs for 4 days by disk diffusion assay. In kind it is functional, organism-based. An outline of the steps: (§2)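 Fungi grown on potato dextrose agar. Plates spread with 0.6 mL conidial suspension (ca. 1×10^6 conidia/mL H₂O) and dried 1 h. Sample applied in 10 μL MeOH to 7-mm paper disks, air-dried 1 h, placed on plates. Zones of inhibition read every 24 h for 4 days. Filipin 10 μg/disk positive control; MeOH 10 μL/disk negative control.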

In assay [1] the test system is Caco-2. The assay can be described thus: Cytotoxicity against human Caco2 cells after 72 hrs by XTT assay. In kind it is functional, cell-based. The following applies: Caco-2, 72 h. An outline of the steps:
(§3)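 Cell viability measured by XTT cell proliferation kit (XTT Cell Proliferation Kit II) on Caco-2, MCF-7 and HepG2/C3A lines; IC50 values derived.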
In general terms: Formazan colour is commonly taken as a measure of viable cells.

Assay [2] deals with MCF7. The assay can be described thus: Cytotoxicity against human MCF7 cells after 72 hrs by XTT assay. To be noted: MCF7, 72 h. In kind it is functional, cell-based. An outline of the steps: as §3
The test system of another assay is Bacillus cereus. The assay can be described thus: Antimicrobial activity against Bacillus cereus at 100 ug/disk measured every 24 hrs for 4 days by disk diffusion assay. In kind it is functional, organism-based. An outline of the steps: as §1
(In general: Agar diffusion results depend on both activity and mobility in agar.)

For another assay, the system named is Beauveria bassiana. The assay can be described thus: Antimicrobial activity against Beauveria bassiana ARSF 8354 at 100 ug/disk measured every 24 hrs for 4 days by disk diffusion assay. The format is functional. An outline of the steps:
as §2

The nature of assay [3]: Cytotoxicity against human HepG2/C3A cells after 72 hrs by XTT assay. The format is functional, cell-based. An outline of the steps: as §3
The next assay relates to Aedes aegypti. The assay can be described thus: Insecticidal activity against Aedes aegypti larvae at 100 ug/ml. The format is functional, organism-based.
The next assay relates to Botrytis cinerea. The assay can be described thus: Antimicrobial activity against Botrytis cinerea at 100 ug/disk measured every 24 hrs for 4 days by disk diffusion assay. The format is functional, organism-based. The gist of the method: as §2
For assay [4], the system named is Caco-2. The assay can be described thus: Cytotoxicity against human Caco2 cells at 100 uM after 72 hrs by XTT assay. The format is functional, cell-based.
The subject of assay [5] is MCF7. The assay can be described thus: Cytotoxicity against human MCF7 cells at 100 uM after 72 hrs by XTT assay. In kind it is functional, cell-based.

For orientation: IC50 means the concentration at which inhibition is half-maximal. A lower IC50 goes with greater potency in that assay. As for `CC[C@H](C)C[C@H](C)[C@H]1OC(=O)[C@H](Cc2ccccc2)NC(=O)/C(C)=C/[C@H](C)[C@@H](O)/C(C)=C/[C@H](C)[C@H](OC(C)=O)/C(C)=C/[C@@H]1C` [METACRIDAMIDE A], the “inhibition zone (IZ)” value in the assay on Escherichia coli, in the assay with Colletotrichum acutatum, in the assay on Bacillus cereus, in the assay with Beauveria bassiana and in the assay with Botrytis cinerea was “inactive” in each case. For the same compound, the outcome in the assay with Drosophila melanogaster and with Aedes aegypti was inactive. In addition, the IC50 was found to be 6.2 µM with Caco-2 [1], 11 µM in the assay with MCF7 [2] and 10.8 µM in assay [3].
With `CC[C@H](C)C[C@H](C)[C@H]1OC(=O)[C@H](Cc2ccccc2)NC(=O)/C(C)=C/[C@H](C)[C@@H](O)/C(C)=C/[C@H](C)[C@H](O)/C(C)=C\[C@@H]1C` [METACRIDAMIDE B], the outcome in the assay on Caco-2 [4] and in the assay with MCF7 [5] was inactive. The compound further yielded an IC50 in assay [3] of 18.2 µM.
